Measurements: ChEMBL document CHEMBL3351998, “Discovery of potent and specific dihydroisoxazole inhibitors of human transglutaminase 2” (J Med Chem, 2014)

What was measured:
[1] = target: T1, Protein-glutamine gamma-glutamyltransferase E (Homo sapiens) (UniProt Q08188); assay: Inhibition of human transglutaminase 3 using ((benzyloxy)carbonyl)-L-glutaminyl-L-serine peptide substrate assessed as Kinh/Ki ratio by GDH coupled assay
T1 sequence (whole entry): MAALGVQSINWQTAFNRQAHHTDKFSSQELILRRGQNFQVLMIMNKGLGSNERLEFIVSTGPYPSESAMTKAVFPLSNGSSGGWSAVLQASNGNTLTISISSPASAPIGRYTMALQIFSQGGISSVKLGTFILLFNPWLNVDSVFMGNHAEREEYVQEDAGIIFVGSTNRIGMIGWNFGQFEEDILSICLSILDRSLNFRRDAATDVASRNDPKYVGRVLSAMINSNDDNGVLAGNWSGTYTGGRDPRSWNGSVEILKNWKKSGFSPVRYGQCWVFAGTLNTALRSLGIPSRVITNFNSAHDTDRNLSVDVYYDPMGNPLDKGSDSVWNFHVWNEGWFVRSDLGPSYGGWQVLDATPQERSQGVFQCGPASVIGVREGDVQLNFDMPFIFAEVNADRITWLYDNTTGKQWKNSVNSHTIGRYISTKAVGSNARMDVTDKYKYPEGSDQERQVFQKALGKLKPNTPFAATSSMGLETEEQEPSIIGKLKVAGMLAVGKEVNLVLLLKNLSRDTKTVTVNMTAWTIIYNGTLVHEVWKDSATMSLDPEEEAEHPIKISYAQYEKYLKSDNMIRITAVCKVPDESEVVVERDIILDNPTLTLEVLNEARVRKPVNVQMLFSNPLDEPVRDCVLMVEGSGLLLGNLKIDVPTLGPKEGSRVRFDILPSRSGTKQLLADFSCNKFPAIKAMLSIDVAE
Outline: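 His-tagged human TG3 activated by cathepsin L (1 μg per 25 μg TG3, MES pH 6.0, 30 min), then quenched with 50 μM E64 for 10 min. Final TG3 ~0.43 μM in 200 mM MOPS pH 7.2, 5 mM CaCl2, 10 mM α-ketoglutarate, 300 μM NADH, 36 U/mL GDH. Z-Gln-Ser at 20/40 mM. Enzyme pre-equilibrated 30 min before inhibitors (typically 100/33.3/11.1/3.7 μM) were added. A340 curves fitted; kinh/Ki from irreversible model.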

[2] = target: T2, Protein-glutamine gamma-glutamyltransferase (Homo sapiens) (UniProt P21980); assay: Inhibition of human transglutaminase 2 using ((benzyloxy)carbony l)-L-glutaminylglycine peptide substrate assessed as Kinh/Ki ratio by GDH coupled assay
T2 sequence (whole entry): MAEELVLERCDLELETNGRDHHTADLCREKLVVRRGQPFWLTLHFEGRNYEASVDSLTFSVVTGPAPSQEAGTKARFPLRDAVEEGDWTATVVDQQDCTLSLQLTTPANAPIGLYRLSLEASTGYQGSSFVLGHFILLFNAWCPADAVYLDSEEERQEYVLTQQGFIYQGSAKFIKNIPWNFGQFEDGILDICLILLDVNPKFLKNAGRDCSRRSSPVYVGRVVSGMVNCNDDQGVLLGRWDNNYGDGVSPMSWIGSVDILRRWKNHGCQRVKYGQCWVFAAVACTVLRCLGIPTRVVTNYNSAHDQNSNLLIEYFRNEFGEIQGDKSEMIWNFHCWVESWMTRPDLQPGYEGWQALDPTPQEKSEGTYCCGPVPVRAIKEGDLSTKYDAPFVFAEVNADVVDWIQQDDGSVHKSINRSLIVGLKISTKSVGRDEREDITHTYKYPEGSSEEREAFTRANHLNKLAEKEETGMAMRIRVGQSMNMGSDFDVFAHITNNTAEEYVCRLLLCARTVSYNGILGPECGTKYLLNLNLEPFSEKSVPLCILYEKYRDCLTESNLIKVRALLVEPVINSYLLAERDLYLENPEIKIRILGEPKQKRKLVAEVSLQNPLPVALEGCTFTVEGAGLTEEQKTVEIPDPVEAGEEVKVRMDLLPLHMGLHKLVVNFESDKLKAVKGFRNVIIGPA
Outline: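 Human TG2 (V224G variant) or codon-optimized murine TG2, E. coli-expressed, final ~0.34 and 0.22 μM respectively. Buffer: 200 mM MOPS pH 7.2, 5 mM CaCl2, 10 mM α-ketoglutarate, 300 μM NADH, 36 U/mL bovine GDH. Z-Gln-Gly at 10/20 mM. Inhibitors typically at 100/33.3/11.1/3.7 μM, 1% DMSO, added after ≥5 min pre-equilibration. A340 progress curves fitted to exponential decay; kinh/Ki from irreversible inhibition model.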

[3] = Plasma concentration in CD-1 mouse at 50 mg/kg, po after 5 mins; format: ADME, organism-based; design: dose 50 mg/kg, route oral
Outline: (§1)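 Male CD-1 mice (6−8 weeks, cohorts of five) fasted ~6 h, then gavaged (10 μL/g) with inhibitor mixtures at 50 mg/kg each compound. Vehicle: 25 mg/mL per compound in 1 M HCl/10% Tween-80/25% ethanol, diluted 5-fold into 0.94% methylcellulose in 250 mM trisodium citrate. Blood sampled at 5, 20 (saphenous) and 60 min (cardiac). Plasma quantified by LC-MS (ESI-QTOF) against standard curves.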

[4] = Plasma concentration in CD-1 mouse at 50 mg/kg, po after 20 mins; format: ADME, organism-based; design: dose 50 mg/kg, route oral; outline: as §1

Row | Compound | Ratio [1] | Ratio [2] | concentration at 5 min [3] [ng/mL] | concentration at 20 min [4] [ng/mL]
1 | O=C(N[C@@H]1C[C@@H](C(=O)NC[C@@H]2CC(Br)=NO2)N(C(=O)OCc2cnc3ccccc3c2)C1)c1cccnc1 | < 1 | 108 |  | 
2 | O=C(NC[C@@H]1CC(Br)=NO1)[C@@H]1CCCN1C(=O)OCc1cnc2ccccc2c1 | < 1 | 16.9 | 2100 | 1200
3 | O=C(NC[C@@H]1CC(Br)=NO1)[C@@H]1C[C@@H](c2ccccc2)CN1C(=O)OCc1cnc2ccccc2c1 | < 1 | 48.6 |  | 
4 | O=C(NC[C@@H]1CC(Br)=NO1)[C@@H]1C[C@@H](OCc2ccccc2)CN1C(=O)OCc1cnc2ccccc2c1 | < 1 | 13.8 |  | 
5 | O=C(NC[C@@H]1CC(Br)=NO1)[C@@H]1C[C@@H](c2ccc(O)cc2)CN1C(=O)OCc1cnc2ccccc2c1 | < 1 | 91.1 |  | 
6 | O=C(NC[C@@H]1CC(Br)=NO1)[C@@H]1C[C@H](F)CN1C(=O)OCc1cnc2ccccc2c1 | < 1 | 13.4 | 2900 | 2100
7 | O=C(NC[C@@H]1CC(Br)=NO1)[C@@H]1C[C@@H](O)CN1C(=O)OCc1cnc2ccccc2c1 | < 1 | 12.5 |  | 
8 | O=C(N[C@@H]1C[C@@H](C(=O)NC[C@@H]2CC(Br)=NO2)N(C(=O)OCc2cnc3ccccc3c2)C1)c1ccc(O)cc1 | < 1 | 56.4 |  | 
